Test results taken from PMC3672992 (Therapeutic drug monitoring, 2008).
Where two headings read alike, the source gives them in different places.

Tests used:
[1] = without ritonavir boosting, cited from earlier work
[2] = cited from earlier work
[3] = mild hepatic impairment group; cited from earlier work
[4] = Steady-state pharmacokinetics of unbound lopinavir; format: in vivo, human
[5] = Steady-state plasma pharmacokinetics of total lopinavir; format: in vivo, human; settings: for Total lopinavir Ctrough / Total lopinavir tmax: steady-state, median (IQR)
[6] = Steady-state plasma pharmacokinetics of total ritonavir; format: in vivo, human
Summary of the method: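 HIV-infected Caucasian adults took protease-inhibitor combination capsules at 400/100 mg twice daily (266/66 mg if under 50 kg) with standardized meals. After at least 2 wk of dosing, blood was drawn predose and 1, 2, 3, 4, 6, 8 and 12 h after the morning dose. EDTA plasma (600g, 10 min) was stored at −80°C and assayed by HPLC-UV (linear 100–16,000 ng/mL). Ctrough is the predose, noncompartmental value.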

[7] = patients with significant liver fibrosis; cited from earlier work
[8] = Group I HIV+/HCV−, n=12, median (IQR)
[9] = Group II HIV+/HCV+, n=18, median (IQR)
[10] = Group III HIV+/HCV+ with cirrhosis, n=6, median (IQR)
[11] = Group III HIV+/HCV+ with cirrhosis, n=9

For Cc1c(O)cccc1C(=O)N[C@@H](CSc1ccccc1)[C@H](O)CN1C[C@H]2CCCC[C@H]2C[C@H]1C(=O)NC(C)(C)C [NFV, nelfinavir], the “NFV AUC(0–12) fold higher relative to noncoinfected HIV+ control group” value ([1]; HIV+/HCV+ patients with cirrhosis) is given as 2.5 fold and the “NFV AUC(0–12) fold higher relative to noncoinfected HIV+ control group” value ([1]; HIV+/HCV+ patients) is given as 1.3 fold.

For O=C1Nc2ccc(Cl)cc2[C@@](C#CC2CC2)(C(F)(F)F)O1 [efavirenz], the Efavirenz plasma concentration ([2]; HCV-coinfected individuals without cirrhosis) is given as 1.9 µg/mL and the Efavirenz plasma concentration ([2]; patients with cirrhosis, P = 0.001) is given as 3.4 µg/mL.

For Cc1cccc(C)c1OCC(=O)N[C@@H](Cc1ccccc1)[C@@H](O)C[C@H](Cc1ccccc1)NC(=O)[C@H](C(C)C)N1CCCNC1=O [lopinavir], the “Percentage of unbound LPV” value [3] is listed as 0.89%, the “Unbound lopinavir AUCu(0–12)” value [4, 8] is listed as 0.87 (0.77–1.21) μg*h/mL and the “Unbound lopinavir Cu,max” value [4, 8] is listed as 0.12 (0.10–0.14) μg/mL. For the same compound, the “Unbound lopinavir Cu,trough” value [4, 8] was 0.05 (0.03–0.08) μg/mL, the “Unbound lopinavir AUCu(0–12)” value [4, 9] was 1.21 (0.73–1.43) μg*h/mL and the “Unbound lopinavir Cu,max” value [4, 9] was 0.13 (0.10–0.18) μg/mL. For the same compound, the “Unbound lopinavir Cu,trough” value [4, 9] was 0.07 (0.05–0.10) μg/mL, the “Unbound lopinavir AUCu(0–12)” value [4, 10] was 1.41 (1.14–1.85) μg*h/mL and the “Unbound lopinavir Cu,max” value [4, 10] was 0.16 (0.14–0.18) μg/mL. For the same compound, the “Unbound lopinavir Cu,trough” value [4, 10] was 0.08 (0.03–0.10) μg/mL, the “Total lopinavir Ctrough” value ([5]; Group I HIV+/HCV−, n=24) was 7.4 (4.1–10.0) μg/mL and the “Total lopinavir Ctrough” value ([5]; Group II HIV+/HCV+, n=23) was 6.4 (4.5–10.1) μg/mL. The Total lopinavir tmax ([5]; Group II HIV+/HCV+, n=23) was 4.0 (4.0–6.0) h, the “Total lopinavir Ctrough” value [5, 11] was 7.0 (5.7–7.6) μg/mL and the Total lopinavir tmax [5, 11] was 4.0 (4.0–6.0) h. For the same compound, the “Increase in drug clearance (compensatory effect)” value ([5]; HIV/HCV-coinfected patients with cirrhosis versus HIV+/HCV− patients) was ~ 29%.

With CC(C)c1nc(CN(C)C(=O)N[C@H](C(=O)N[C@@H](Cc2ccccc2)C[C@H](O)[C@H](Cc2ccccc2)NC(=O)OCc2cncs2)C(C)C)cs1 [ritonavir] the “Total ritonavir Ctrough” value ([6]; Group I HIV+/HCV−, n=14, median (IQR)) was 0.57 (0.51–0.77) μg/mL, the “Total ritonavir Ctrough” value ([6]; Group II HIV+/HCV+, n=15, median (IQR)) was 0.50 (0.23–0.73) μg/mL and the “Total ritonavir Ctrough” value ([6]; Group III HIV+/HCV+ with cirrhosis, n=4, median (IQR)) was 0.70 (0.65–0.72) μg/mL.

For CCC[C@@]1(CCc2ccccc2)CC(O)=C([C@H](CC)c2cccc(NS(=O)(=O)c3ccc(C(F)(F)F)cn3)c2)C(=O)O1 [tipranavir], the “Change in tipranavir concentrations” value [7] is listed as “significant increase”.
